TRPC4 potent = positive allosteric modulators of TRPC4, primary screen, cell-based, mouse TRPC4beta, HEK293 mu-opioid, Fluo-4 calcium. DAMGO EC20, Fluo-4 Ca2+ flux; hits give high values. B-score at 10 µM. 310,000 tested, 0.42% active. AID 2227, 2009;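 active = B-score of calcium response area above 5 SD of library B-scores, with initial fluorescence ratio within 5 SD of library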
TRPC6 inh = mouse TRPC6 channel inhibitors, primary screen, cell-based, HEK293, membrane potential dye; Short transient receptor potential channel 6 (Mus musculus), Q61143; ACh-evoked depolarization; hits give low values; B-score at 10 µM; 310,000 tested, 1.1% active;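 active = B-score under library mean minus 3 SD, initial fluorescence not abnormally high, positive integrated signal ratio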;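 note: B-score derived from integrated fluorescence ratio over the kinetic read; more negative B-score means stronger inhibition of depolarization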
Target sequence (Q61143 whole entry, looked up): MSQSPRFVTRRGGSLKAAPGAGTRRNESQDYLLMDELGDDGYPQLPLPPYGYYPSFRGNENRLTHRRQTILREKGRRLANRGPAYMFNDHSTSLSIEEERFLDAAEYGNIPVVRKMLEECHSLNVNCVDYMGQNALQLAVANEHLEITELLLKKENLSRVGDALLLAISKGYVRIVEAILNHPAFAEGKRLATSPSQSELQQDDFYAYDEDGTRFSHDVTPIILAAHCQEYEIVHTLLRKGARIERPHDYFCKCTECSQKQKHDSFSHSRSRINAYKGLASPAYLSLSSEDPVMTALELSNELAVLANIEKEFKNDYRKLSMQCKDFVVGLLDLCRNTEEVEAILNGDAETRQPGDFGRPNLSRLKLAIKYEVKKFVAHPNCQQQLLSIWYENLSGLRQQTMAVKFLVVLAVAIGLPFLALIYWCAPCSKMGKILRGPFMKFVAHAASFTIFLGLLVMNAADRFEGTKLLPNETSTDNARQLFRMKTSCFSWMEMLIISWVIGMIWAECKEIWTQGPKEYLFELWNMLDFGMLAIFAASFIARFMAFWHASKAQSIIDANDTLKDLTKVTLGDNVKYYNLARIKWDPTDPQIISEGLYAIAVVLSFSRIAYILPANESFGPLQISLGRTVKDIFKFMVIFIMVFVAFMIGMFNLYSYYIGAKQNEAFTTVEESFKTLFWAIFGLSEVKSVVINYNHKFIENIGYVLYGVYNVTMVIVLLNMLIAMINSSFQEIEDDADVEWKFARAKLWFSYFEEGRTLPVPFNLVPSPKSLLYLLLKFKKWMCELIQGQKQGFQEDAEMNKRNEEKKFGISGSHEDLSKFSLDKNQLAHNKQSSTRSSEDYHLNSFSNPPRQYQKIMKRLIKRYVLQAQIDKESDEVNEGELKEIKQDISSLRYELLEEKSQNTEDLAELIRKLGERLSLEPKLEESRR
TRPC6 activator = mouse TRPC6 channel activators, primary screen, cell-based, HEK293, membrane potential dye. HEK293-TRPC6 membrane potential dye fluorescence; hits give high values. B-score at 10 µM. 310,000 tested, 0.13% active;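 active = B-score of the integrated fluorescence ratio above library mean plus 3 SD, and starting fluorescence ratio within library mean plus 5 SD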;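 note: higher score means more depolarization so channel activation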
TRPC4 inh = inhibitors of mouse TRPC4 channel, primary screen, Fluo4 calcium, HEK293 TRPC4beta/mu-opioid cells; Short transient receptor potential channel 4 (Mus musculus), Q9QUQ5; DAMGO-evoked Fluo4 calcium flux; hits give low values; B-score at 10 µM; 300,000 tested, 0.39% active; AID 2247, 2010;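 active = B-score over 3 SD under the library average, no early fluorescence shift, positive overall ratio signal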
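Material: HEK293 cells with stable TRPC4beta plus mu-opioid receptor expression; probe or stimulus: DAMGO in two steps, submaximal then maximal; technique: Fluo4 calcium fluorescence by kinetic imaging, 5 s 1 Hz baseline; measure: integrated fluorescence ratio relative to baseline, converted to per-well B score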
TRPC4 act = activators of mouse TRPC4 channel, primary screen, Fluo4 calcium, HEK293 TRPC4beta/mu-opioid cells; Short transient receptor potential channel 4 (Mus musculus), Q9QUQ5; B-score at 10 µM; Fluo4 calcium fluorescence; hits give high values; 310,000 tested, 0.49% active;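 active = B-score above 5 SD of library B-scores, and initial fluorescence ratio not above library mean plus 5 SD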;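 note: positive B-score marks a calcium rise read as TRPC4 activation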
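Material: TRPC4beta and mu-opioid receptor HEK293 stable cells | Incubation: 45 min room-temperature Fluo4 loading, 110 s read | Detection: Kinetic Fluo4 calcium fluorescence | Measure: Integrated baseline-normalised fluorescence ratio, converted to per-well B score | Benchmarks: Low control buffer alone, high control maximal DAMGO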
TRPC4 sel inh 2 = mouse TRPC4 off-target activity of TRPC6 inhibitors, second screen; AID 2776; HEK293 TRPC4/MOR, membrane potential dye fluorescence; channel activated by saturating DAMGO dose; inhibition, % at 10 µM; 920 tested, 42% active; shares compounds with TRPC6 inh;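 active = compounds whose fluorescence signal differed from control wells by over 3 SD, either direction, in both duplicate plates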
TRPC4 spec = mouse TRPC4 modulation by TRPC6 hits, confirmation, selectivity assay for TRPC6 inhibitor project, cell-based, HEK293 TRPC4/mu-opioid, membrane potential dye; 920 tested, 61% active; activity change, negative = inhibition, % at 10 µM; AID 2777, 2010; membrane potential fluorescence; shares compounds with TRPC6 inh;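 active = rise or fall in signal beyond 3 SD of buffer-only wells in both replicate plates, either sign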;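 note: integrated kinetic ratio of fluorescence range over baseline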
HEK293 MPD ctr 2-1 = nonspecific membrane potential effects, parental HEK293, confirmation, counter-screen for TRPC6 inhibitor project, cell-based, second counter screen. parental HEK293 membrane potential dye fluorescence; maximal acetylcholine challenge after compound addition. AID 2779, 2010. shares compounds with TRPC6 inh. signal change vs control, % at 10 µM. 920 tested, 31% active;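 active = membrane potential signal moving either way by over 3 SD of the maximum-effect control, in both duplicate plates, meaning non-specific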
HEK293 MPD ctr-1 = membrane potential modulation in parental HEK293, confirmation, counter-screen for TRPC6 inhibitor project, cell-based; shares compounds with TRPC6 inh; parental HEK293 membrane potential dye fluorescence; membrane potential signal change, % at 10 µM; 920 tested, 60% active;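 active = membrane potential signal shifting up or down by more than 3 SD of buffer-only wells, on both duplicate plates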
HEK293 MPD ctr-2 = parental HEK293 membrane potential modulation, confirmation, counter-screen for TRPC6 modulator project, cell-based. shares compounds with TRPC6 inh. membrane potential dye fluorescence. membrane potential signal change, % at 10 µM. 2,400 tested, 51% active;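 active = membrane potential signal moves up or down beyond 5 SD from buffer-only wells, on both duplicate plates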
HEK293 MPD ctr 2-2 = second check of TRPC6 modulator effects in parental HEK293 cells; shares compounds with TRPC6 inh; membrane potential dye fluorescence; after compound, maximal acetylcholine stimulation; inhibition, % at 10 µM; 2,400 tested, 14% active; AID 488926;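 active = membrane potential signal drops by more than 5 SD from the mean control signal, in both duplicate plates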
TRPC4/MOR mod = TRPC4 modulation by TRPC6 hit compounds, confirmation, selectivity assay for TRPC6 modulator project, cell-based, HEK293 TRPC4/mu-opioid, membrane potential dye, mouse | shares compounds with TRPC6 inh | membrane potential fluorescence | percent change from control (negative = decrease, positive = increase), % at 10 µM | 2,400 tested, 69% active | AID 488927, 2010;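 active = membrane potential signal moved up or down beyond 5 SD of buffer control wells, in both duplicate plates, actives on both sides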
TRPC4 ctr inh 2 = second selectivity test of TRPC6 modulators against mouse TRPC4 | 2,400 tested, 55% active | AID 488928 | HEK293 TRPC4/mu-opioid, membrane potential dye fluorescence; stimulated with maximal-effect DAMGO | inhibition, % at 10 µM | shares compounds with TRPC6 inh;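 active = drop in membrane potential signal beyond 5 SD of the control wells in both duplicate plates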;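 note: TRPC4 counter screen for TRPC6 hits run under conditions tuned for TRPC6 not TRPC4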
TRPC6 block conf = mouse TRPC6 channel inhibitors, confirmation, HEK293 cells, membrane potential dye, duplicate. shares compounds with TRPC6 inh. ACh-evoked depolarization. inhibition, % at 10 µM. 3,300 tested, 43% active. AID 488960, 2010;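 active = fluorescence ratio falls more than 5 SD below the full-stimulation control mean, in both duplicate runs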;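 note: integrated fluorescence ratio of peak minus minimum over baseline after agonist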
TRPC6 act confirm = mouse TRPC6 channel activators, confirmation, HEK293 cells, membrane potential dye, duplicate | HEK293-TRPC6 membrane potential dye fluorescence, FDSS | shares compounds with TRPC6 inh | activation, % at 10 µM | 2,800 tested, 11% active;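 active = ratio signal rise beyond 5 SD above unstimulated control wells' mean, seen in both duplicate runs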
A number is an active result; i = inactive; nt = no result given. Only some compounds are listed: those with a hit (about 2.3% of all), similar ones and a draw of the others.

SMILES	TRPC4 potent	TRPC6 inh	TRPC6 activator	TRPC4 inh	TRPC4 act	HEK293 MPD ctr-2	HEK293 MPD ctr 2-2	TRPC4/MOR mod	TRPC4 ctr inh 2	TRPC6 block conf	TRPC6 act confirm	others
O=C(CN1CCN(c2ccccc2F)CC1)NC(=O)NCc1ccccc1	i	-5.1	i	i	i	i	i	i	i	i	i
CCC(C)(C)NC(=O)C(c1cccn1C)N(C(=O)Cn1nnc2ccccc21)c1ccc(OC)cc1OC (stereo unspecified)	i	-8.13	11.8	i	i	124.5%	i	43.5%	41.0%	37.5%	68.5%
CC1CCN(Cc2c(O)ccc3c(=O)c(-c4nc5ccccc5s4)c(N)oc23)CC1	i	i	i	i	i	nt	nt	nt	nt	nt	nt
CC(=O)Nc1ccc(N=NC2C(=O)N(C(N)=S)N=C2C)cc1 (stereo unspecified)	i	i	i	i	i	nt	nt	nt	nt	nt	nt
CCC(C)NC(=S)N1CCN(C(c2ccccc2)c2ccccc2)CC1 (stereo unspecified)	i	i	i	i	i	nt	nt	nt	nt	nt	nt
NC(=S)N/N=C/c1ccc(-c2cc(Cl)c(Cl)cc2Cl)o1	i	i	i	i	i	nt	nt	nt	nt	nt	nt
Cc1cc(C)c2cc3c(ccn3C3OC[C@H](O)[C@H](O)[C@H]3O)cc2n1 (stereo partly specified)	i	-7.08	i	i	i	i	i	-67.5%	34.0%	i	i
CCCCCC(=O)NC(=S)Nc1ccc2oc(=O)ccc2c1	i	-6.37	i	i	i	i	i	-14.0%	i	i	i
COc1ccccc1-c1ccc(/C=C2\C=CC(=O)O2)o1	i	i	31	i	i	706%	i	204%	i	i	121%
Cc1ccc(S(=O)(=O)Nc2ccccc2C(=O)Nc2nc(-c3ccc(F)cc3)cs2)cc1	i	i	i	i	i	nt	nt	nt	nt	nt	nt
CC1CCCCN1Cc1c(C#N)c2ccccc2n1C (stereo unspecified)	i	i	i	i	i	nt	nt	nt	nt	nt	nt
CN1CCN(c2ncnc3sc(-c4ccccc4)cc23)CC1	i	-6.23	i	i	i	i	i	i	38.5%	i	i
CN(NS(=O)(=O)c1ccccc1)c1nc2ccccc2nc1C(F)(F)F	i	i	i	i	i	nt	nt	nt	nt	nt	nt
Cc1ccc(Cn2c(=N)c(C(=O)NCCN3CCOCC3)cc3c(=O)n4ccccc4nc32)cc1	19	-6.59	i	i	i	-70.5%	98.5%	-14.0%	47.0%	39.5%	i
COc1ccccc1Nc1nc(NCC2CCCO2)c2ccccc2n1 (stereo unspecified)	i	-8.8	i	-7	i	nt	nt	nt	nt	112%	i	TRPC4 sel inh 2=32%;TRPC4 spec=-13%;HEK293 MPD ctr 2-1=i;HEK293 MPD ctr-1=-139%
Cc1nnsc1C(=O)N/N=C/c1ccccc1	i	i	i	i	i	nt	nt	nt	nt	nt	nt
CC(O)c1ccc(-n2cnnn2)cc1 (stereo unspecified)	i	i	i	i	i	nt	nt	nt	nt	nt	nt
O=C(NNC1=C(C(=O)C(F)(F)F)CCC1)c1ccccc1O	i	-5.2	i	i	i	i	i	i	i	38%	i
CCCCC(CC)Cn1c(N)c(C#N)c2nc3ccccc3nc21 (stereo unspecified)	i	-6.02	i	i	i	i	i	i	i	i	i
Cc1oc(-c2ccc(Cl)cc2)nc1CN1CCC(C(=O)NCC2CCCO2)CC1 (stereo unspecified)	i	i	i	i	i	nt	nt	nt	nt	nt	nt
Cc1cccc(C2Nc3ccccc3C(=O)N2c2ccccc2)n1 (stereo unspecified)	i	i	i	i	i	nt	nt	nt	nt	nt	nt
CC[n+]1c(/C=C/Nc2ccccc2)oc2ccc(OC)cc21	i	-5.54	i	-7	i	-74.5%	i	-24.0%	i	46.5%	i
CCCC(=O)Nc1c(-c2ccc(C)cc2)c(=O)c2ccccc2n1C	i	i	i	i	i	nt	nt	nt	nt	nt	nt
O=C(O)COc1ccc(/C=C/c2nc3ccc([N+](=O)[O-])cc3s2)cc1	i	-8.5	i	i	i	nt	nt	nt	nt	i	i	TRPC4 sel inh 2=i;TRPC4 spec=-30.2%;HEK293 MPD ctr 2-1=i;HEK293 MPD ctr-1=-426.0%
CCN1CCN(CCCNC(=O)c2ccc3c(c2)N(Cc2ccc(C)cc2)CCS3)CC1	i	-5.17	i	i	i	i	i	i	74.0%	57.0%	i
Cc1cc(C)nc(/N=C(\N)Nc2ccc(C)c([N+](=O)[O-])c2)n1	i	-5.39	i	i	i	i	i	-19.0%	35.5%	i	i
COc1ccc2c(c1)c(C(O)CN1CCN(Cc3ccc4c(c3)OCO4)CC1)c(C)n2C (stereo unspecified)	i	-6.3	i	i	i	i	i	-9.5%	67.5%	52.0%	i
CCN(CC(=O)NC1CCS(=O)(=O)C1)C(=O)C(c1ccccc1)c1ccccc1 (stereo unspecified)	nt	i	i	nt	nt	nt	nt	nt	nt	nt	nt
COc1ccc(OC)c2c(C)cc(N3CCCN(C)CC3)nc12	i	-11	i	i	i	-246%	74%	-40%	69%	68%	i
